This is a sample that favours compounds with a hit; in the whole collection about 2.8% have one here.
NPY-Y1 antag: NPY-Y1 receptor antagonists, primary screen, cell-based; actives 1% (n = 200,000); inhibition, % at 3.6 µM; HEK293-CNG Y1 cells, membrane potential fluorescence; NPY at EC95, then isoproterenol;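 active = inhibition above the campaign mean inhibition of all tested compounds plus 3 SD, cut at about 20% in these data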;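 also: 0% = DMSO wells given NPY plus isoproterenol and 100% = isoproterenol alone without NPY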
Target sequence (P25929 whole entry, looked up): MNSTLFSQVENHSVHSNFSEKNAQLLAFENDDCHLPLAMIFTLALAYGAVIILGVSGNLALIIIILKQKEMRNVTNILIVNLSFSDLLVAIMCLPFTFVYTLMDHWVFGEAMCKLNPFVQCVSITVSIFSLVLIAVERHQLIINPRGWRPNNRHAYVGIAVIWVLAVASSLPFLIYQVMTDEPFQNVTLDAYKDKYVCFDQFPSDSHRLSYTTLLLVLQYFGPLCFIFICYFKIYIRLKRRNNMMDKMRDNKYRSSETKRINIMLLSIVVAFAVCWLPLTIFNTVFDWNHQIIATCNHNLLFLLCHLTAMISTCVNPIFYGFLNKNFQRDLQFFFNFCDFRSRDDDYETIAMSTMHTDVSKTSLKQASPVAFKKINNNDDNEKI
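Test system – HEK293 Y1/CNG channel cell line · Also added – NPY agonist 25 nM, then isoproterenol 1 µM plus Ro 20-1724 25 µM · Compound dosing – one concentration, 3.6 µM, in 0.4% DMSO · Schedule – compound incubation 1 h at room temperature, readout 45 min post-stimulation · Technique – fluorescence, membrane potential probe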
NPY Y2 blocker: NPY-Y2 receptor antagonists, primary screen, cell-based. Neuropeptide Y receptor type 2 (Homo sapiens), P49146. NPY-Y2 expressing cells, antagonist mode. inhibition, % at 2.7 µM. actives 0.99% (n = 140,000). AID 793, 2007; in the data active = inhibition above about 17%;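 also: 0% = vehicle with agonist challenge and 100% = reference antagonist with challenge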
EP2 mod: EP2 receptor modulators, cAMP readout, primary screen, cell-based, HTRF cAMP, PGE2 stimulation | Prostaglandin E2 receptor EP2 subtype (Homo sapiens), P43116 | EP2-expressing cells, cAMP HTRF FRET, PGE2 co-stimulation | actives 0.83% (n = 260,000) | AID 940, 2007 | induction, % at 25 µM;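 active = compounds whose cAMP rise, as percent of the full-agonist control response, exceeds 60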;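 also: rat C6 glioma line stably carrying human EP2 under a CMV promoter; the protocol text gives 20 µM as final concentration; 100% = response of wells given 1 µM PGE2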
PGE2 EP2 inh: human EP2 receptor antagonists, primary screen, TR-FRET cAMP, C6 glioma cells. Prostaglandin E2 receptor EP2 subtype (Homo sapiens), P43116. C6 glioma cells expressing human EP2; cells stimulated with saturating PGE2. inhibition, % at 25 µM. actives 0.52% (n = 260,000). AID 1422, 2008;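 active = percent inhibition above 40 after rounding to a whole number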;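 also: rat C6 glioma host cells with rolipram phosphodiesterase inhibitor present; the protocol text gives 20 µM as final concentration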
NPY1 pot ag: NPY-Y1 receptor potentiators or agonists, primary screen, cell-based; Neuropeptide Y receptor type 1 (Homo sapiens), P25929; actives 0.37% (n = 220,000); activation, % at 3.6 µM; NPY-Y1 expressing cells, potentiator/agonist activation; in the data active = activation above about 33%, passing the limit was not always enough;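 also: cells stimulated with NPY at EC10 then isoproterenol at EC100; 0% = low agonist plus stimulus and 100% = saturating agonist plus stimulus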
NPY2 pot ag: NPY-Y2 potentiators or agonists, primary screen, cell-based. cells expressing NPY-Y2, potentiator/agonist read-out. activation, % at 3.6 µM. AID 1359, 2008. actives 0.45% (n = 220,000); in the data active = activation above about 27%;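 also: cells stimulated with NPY near EC25 plus isoproterenol at EC100; 0% = vehicle plus submaximal agonist and 100% = vehicle plus saturating agonist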
EP2 confirm: cAMP induction in EP2, EP4, beta2-AR and parental cells, confirmation, counter-screen for EP2 modulator project, cell-based, five parallel assays, C6 glioma, HEK293; shares compounds with EP2 mod; cAMP HTRF induction; plus low (about EC15) PGE2 agonist; calls only at 20 µM (by protocol); actives 47% (n = 1,300);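 active = cAMP induction above 50% in the main assay while under 30% in all four parallel counter assays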;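 also: rat C6 glioma cells stably expressing human EP2 receptor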
* hit, by the source's call; i = inactive; . = no result given; + = active, no number.

SMILES	NPY-Y1 antag	NPY Y2 blocker	EP2 mod	PGE2 EP2 inh	NPY1 pot ag	NPY2 pot ag	EP2 confirm
N#CCNC(=O)c1sc2ccccc2c1Cl	.	.	-42	11	.	.	.
Cc1ccc(-c2nnn(CC(=O)N(Cc3cccs3)C(C(=O)NC3CCCC3)c3ccncc3)n2)cc1 (configuration not stated)	-1	6	72*	18	-32	-21	i
CCOC(=O)c1c(NC(=O)COC(=O)Cn2c(C)nc3ccccc32)sc2c1CCCC2	-2	10	55	9	-24	-1	+
CCC(=O)Nc1ccc2c(c1)ncn2C(C)(C)C	.	.	-31	9	.	.	.
O=C(CSc1nnc2n(CC(=O)N3CCCC3)c3ccccc3n12)N1CCCCC1	.	.	11	13	.	.	.
O=S(=O)(c1ccc(F)cc1)c1snnc1-c1ccccc1	-3	.	69*	-1	-27	-5	+
CCOc1ccc2[nH]c(=O)c(CN(Cc3cccnc3)C(=O)Nc3ccccc3OC)cc2c1	-3	4	-7	12	1	12	.
FC(F)(F)c1cc(-c2ccccc2)nc(N2CCOCC2)n1	3	5	65*	10	5	1	i
Cc1ccccc1C1CC(c2ccccc2)Nc2ncnn21 (configuration not stated)	6	4	24	3	-12	-6	.
Cc1nn(C)c(C(=O)NNC(=S)Nc2ccc(Cl)cc2)c1[N+](=O)[O-]	5	9	14	9	-28	-7	.
COc1ccc(C(=O)NCCCN2CCOCC2)cc1OC	1	1	68*	4	-10	-9	i
O=C(NCc1cccnc1)C(=O)NCc1ccc2c(c1)OCO2	.	.	0	12	.	.	.
O=c1c2ccccc2c(=O)n(Cc2ccccc2)n1Cc1ccccc1	1	6	66*	3	-26	-1	+
CCn1cc(C(=O)N2CCC(c3nc(C)ncc3-c3ccncc3)CC2)c(C)n1	.	.	-28	.	.	.	.
COc1ccc(N(CC(=O)N2CCN(c3ccccc3F)CC2)S(C)(=O)=O)cc1	.	.	-20	13	.	.	.
OC1(C#CCN2CCOCC2)c2ccccc2-c2ccccc21	.	.	-2	11	.	.	.
Cc1ccc(NC(=S)N/N=C/c2ccc(Cl)c([N+](=O)[O-])c2)cc1	1	1	-17	5	4	-16	.
Cc1cc(OC(=O)c2cc(F)c(F)cc2Cl)nc(C)n1	1	0	-2	4	-7	15	.
CCOP(=O)(OCC)c1nc(-c2ccc(Cl)cc2Cl)oc1N1CCCCC1	-1	.	52	3	0	3	i
CC(=O)Nc1ccc(CN2CCc3c(nc(C)[nH]c3=O)C2)cc1	.	.	-14	5	.	.	.
O=C(Nc1ccc(C(O)CN2CCN(c3ncccn3)CC2)cc1)C1CC1 (configuration not stated)	.	.	-7	8	.	.	.
COc1cc(CNCCCN2CCOCC2)cc(Br)c1OCC(=O)N1CCCCC1	0	4	16	6	8	-2	.
CCOc1ccc2c(c1)oc(=O)c1ccccc12	.	.	-57	15	.	.	.
c1ccc2c(-c3nc(C4CCCCC4)no3)cc(-c3ccncc3)nc2c1	0	4	67*	5	-29	-9	+
O=S(=O)(O)c1ccc2c(N=Nc3c(O)ccc4ccccc34)cccc2c1	.	.	75*	41*	.	.	i
O=C(/C(=C/O)N=Nc1ccccc1)c1cccs1	-1	.	81*	4	-6	8	+
COc1ccc(OCC(O)CNC(=O)Nc2ccc(F)cc2)cc1 (configuration not stated)	.	.	-45	10	11	-5	.
O=C(Nc1ccccc1Br)c1ccccc1-c1ccccc1	3	5	70*	9	-19	3	+
COc1cccc2cc(/C(=N/O)c3ccccc3)oc12	14	.	68*	5	-22	-5	+
